Screening results as filed in PubChem BioAssay.
A selection: hits, their analogues and other compounds. The true share with any hit is near 2.6%.
SENP8 block-1 = SENP8 protease inhibition; AID 2540; 330,000 tested, 1.2% active; inhibition, % at 10 µM; Q96LD8; purified SENP8, Z-RLRGG-aminoluciferin cleavage, luminescence; in the data active means inhibition above about 50%
SENP1 inh = SENP1 (human) catalytic domain inhibition | recombinant SENP1 catalytic domain, CyPet-SUMO1-YPet FRET cleavage | inhibition, % at 10 µM | 360,000 tested, 0.21% active | AID 624204;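 active means inhibition at least 30% at 10 µM, raw YFP signal under a set limit, fluorescence ratio 0.5 to 1.5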;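 further: 0% = enzyme with DMSO and 100% = no enzyme wells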
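Assay system – human recombinant His6-tagged SENP1 catalytic domain enzyme · Input – SENP1 enzyme, 20 pM final · Buffer or medium – Tris pH 8 buffer plus EDTA, NaCl, BME, BSA, NP40, catalase · Schedule – 50 min reaction at room temperature · Technique – FRET read of cyan and yellow fluorescence · Control set – no-enzyme wells low, DMSO-plus-enzyme wells high control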
Platelet DG rel = modulates dense granule release in human platelets | human platelet-rich plasma, SFLLRN dense granule ATP release, luminescence | inhibition, %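 (compounds screened at 7.5 µM in platelet-rich plasma)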 | 300,000 tested, 0.22% active | AID 1663;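 active means mean replicate score, as percent of positive control, at or above 50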
SENP8 block-2 = inhibitors of human SENP8 protease; recombinant SENP8, Nedd8 substrate fluorescence; inhibition, % at 20 µM; Q96LD8; 360,000 tested, 0.64% active; in the data active means inhibition mostly above about 40%, no sharp cut-off; inactive means mostly below about 27%
SENP6 block = blocks the human protease SENP6 | 330,000 tested, 1.8% active | Q9GZR1 | AID 2599 | Recombinant SENP6 catalytic domain, aminoluciferin luminescence | inhibition, % at 10 µM;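 active means inhibition above about 50% at the single tested dose, limit read from the data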;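 further: plate controls were DMSO wells with enzyme for no effect and DMSO wells lacking enzyme for full effect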
Target sequence (Q9GZR1 628-1112 limits assumed): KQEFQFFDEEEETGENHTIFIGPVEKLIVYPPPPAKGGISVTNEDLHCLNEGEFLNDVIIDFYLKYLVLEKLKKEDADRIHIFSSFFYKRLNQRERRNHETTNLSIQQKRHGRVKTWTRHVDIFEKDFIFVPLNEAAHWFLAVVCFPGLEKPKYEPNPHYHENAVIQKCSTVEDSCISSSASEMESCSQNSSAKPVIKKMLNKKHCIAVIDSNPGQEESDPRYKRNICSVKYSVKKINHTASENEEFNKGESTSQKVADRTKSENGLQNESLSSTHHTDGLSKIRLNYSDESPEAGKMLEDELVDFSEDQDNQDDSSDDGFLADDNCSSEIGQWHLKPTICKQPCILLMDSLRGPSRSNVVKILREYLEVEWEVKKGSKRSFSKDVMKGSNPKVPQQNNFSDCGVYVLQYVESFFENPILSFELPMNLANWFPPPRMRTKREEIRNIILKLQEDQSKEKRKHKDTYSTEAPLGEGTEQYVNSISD
SENP7 inh = blocks the human protease SENP7. recombinant SENP7, Z-RLRGG-aminoluciferin luminescence, 40 min. inhibition, % at 5 µM. 330,000 tested, 1.5% active;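 active means inhibition above about 50% at the single test dose, limit read from the data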;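 further: plate controls were DMSO with enzyme for no effect and no enzyme buffer wells for full effect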
SENP8 confirm = human SENP8 inhibition, confirmed; shares compounds with SENP7 inh; Recombinant SENP8, Z-RLRGG-aminoluciferin luminescence, 60 min; inhibition, % at 12.5 µM; 6,200 tested, 40% active; AID 488912;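 active means mean inhibition across replicates above about 50%, limit read from the data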
SENP6 conf = human SENP6 inhibition, confirmed | 6,200 tested, 58% active | shares compounds with SENP7 inh | inhibition, % at 12.5 µM | AID 488915 | recombinant SENP6, Z-RLRGG-aminoluciferin luminescence
SENP7 confirm = human SENP7 inhibition, confirmed; shares compounds with SENP7 inh; recombinant SENP7, Z-RLRGG-aminoluciferin luminescence, 40 min; inhibition, % at 12.5 µM; 6,200 tested, 69% active; AID 488917
Casp3 SENP sel = inhibits human caspase-3 in SENP selectivity test; shares compounds with SENP7 inh; purified caspase-3, Z-DEVD-aminoluciferin luminescence, 60 min; inhibition, % at 12.5 µM; 6,200 tested, 60% active; AID 488918;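 active means mean inhibition above about 50%, limit read from the data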;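 further: plate controls were enzyme with DMSO for no effect and wells without caspase-3 for full effect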
SENP luc ctr = counter-screen for SENP inhibitors: luminescence interference; shares compounds with SENP7 inh; inhibition, % at 12.5 µM; AID 488919; Pre-incubated SENP8/Z-RLRGG-aminoluciferin, luciferase luminescence interference; 6,200 tested, 39% active;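 active means mean inhibition above about 50% when retested at one dose, limit read from the data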;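 further: plate controls were DMSO wells with completed reaction for no effect and substrate without enzyme for full effect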
* hit, by the source's call.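 How the source made its calls, unless noted: active means mean inhibition above about 50% in the one-dose retest (limit read from the data); inactive means the rest.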

How did Cc1ccc(N2CCN(C(=O)C(=O)c3ccc(F)c(F)c3)CC2)cc1 do in these assays?
SENP1 inh: 1.1; SENP8 block-2: 18.6

Results for CN1C(=O)/C(=C\c2cccc(OCc3ccccc3)c2)SC1=S ?
SENP8 block-1: -17.6; SENP1 inh: 1.8; Platelet DG rel: 6.2; SENP8 block-2: 21.9; SENP6 block: 1.2; SENP7 inh: -4.1

What do the screens show for `CN(C)c1ccc(C=Nc2cnn(C)c2C(N)=O)cc1`?
SENP8 block-1: 67.6*; SENP1 inh: -63.2; SENP8 block-2: -49.3; SENP6 block: 73.0*; SENP7 inh: 77.5*; SENP8 confirm: 10.2; SENP6 conf: 44.9; SENP7 confirm: 78.5*; Casp3 SENP sel: 62.5*; SENP luc ctr: 24.0

How did C=CC[C@H](CC(=O)N(CCO)Cc1ccccc1)C(=O)N[C@H](COC(=O)[C@@H](CC=C)CC(=O)OC(C)(C)C)c1ccccc1 do in these assays?
SENP8 block-1: 1.7; SENP1 inh: 4.6; SENP8 block-2: 23.6; SENP6 block: 14.4; SENP7 inh: 7.7

What do the screens show for `COc1cccc(-c2noc(-c3cccnc3)n2)c1`?
SENP8 block-1: 58.4*; SENP1 inh: 1.2; Platelet DG rel: 12.0; SENP8 block-2: 5.8; SENP6 block: 81.1*; SENP7 inh: 79.0*; SENP8 confirm: 25.7; SENP6 conf: 67.7*; SENP7 confirm: 90.9*; Casp3 SENP sel: 84.3*; SENP luc ctr: 52.2*

Results for O=[N+]([O-])c1ccc(C=Nc2cccc3ccccc23)s1 ?
SENP8 block-1: 47.4; SENP1 inh: -2.1; Platelet DG rel: -3.1; SENP8 block-2: -394.0; SENP6 block: 58.1*; SENP7 inh: 41.1; SENP8 confirm: 4.7; SENP6 conf: 1.7; SENP7 confirm: -5.2; Casp3 SENP sel: -5.2; SENP luc ctr: -3.7

Results for COc1cc(OC)cc(C(=O)O/N=C(\N)c2cccc(C)c2)c1 ?
SENP8 block-1: -8.2; SENP1 inh: 1.9; Platelet DG rel: 0.9; SENP8 block-2: 7.1; SENP6 block: -3.5; SENP7 inh: 11.8

Results for Cc1ccc(C(OC(=O)c2ccco2)C(=O)NC(C)(C)C)cc1 (centres undefined) ?
SENP8 block-1: -4.5; SENP1 inh: 3.2; Platelet DG rel: 4.5; SENP8 block-2: 10.3; SENP6 block: -13.3; SENP7 inh: 3.9

How did COc1nc(SCC(=O)Nc2ccccc2Cl)nc(N(C)C)n1 do in these assays?
SENP8 block-1: -3.3; SENP1 inh: -0.1; Platelet DG rel: -13.4; SENP8 block-2: 11.3; SENP6 block: 85.5*; SENP7 inh: 2.5; SENP8 confirm: 12.5; SENP6 conf: 8.3; SENP7 confirm: 2.7; Casp3 SENP sel: 6.6; SENP luc ctr: 13.0

How did Cc1cc(S(=O)(=O)N2CCCCC2CCNC(=O)C(=O)NCC2CCCO2)ccc1F (centres undefined) do in these assays?
SENP8 block-1: -13.4; SENP1 inh: 1.5; Platelet DG rel: 1.1; SENP8 block-2: 10.8; SENP6 block: -14.1; SENP7 inh: -7.0

How did Cc1cc2nc3c(=O)[nH]c(=S)[nH]c3nc2cc1NC(=O)C(F)(F)F do in these assays?
SENP8 block-1: 0.4; SENP1 inh: 56.3; Platelet DG rel: -4.1; SENP8 block-2: -9.6; SENP6 block: -31.8; SENP7 inh: 2.4

How did O=C(Nc1nnc(-c2ccco2)o1)c1ccc2ccccc2c1 do in these assays?
SENP8 block-1: 47.1; SENP1 inh: 2.0; Platelet DG rel: 0.0; SENP8 block-2: 10.2; SENP6 block: 70.6*; SENP7 inh: 18.0; SENP8 confirm: 24.7; SENP6 conf: 18.1; SENP7 confirm: 14.1; Casp3 SENP sel: 35.6; SENP luc ctr: 9.2
